# Shown are actives, neighbours in structure and some others; about 2.3% of the full set was active somewhere.
# V1R ag counter: agonists of human V1a receptor, primary screen, counter-screen for OXTR agonist project, fluorescence, CHO-V1R cells | Fluo-8 calcium fluorescence, agonist mode; 0% DMSO, 100% 3 nM vasopressin | activation, % at 3 µM | 320,000 tested, 0.25% active | AID 2797, 2010 | Vasopressin V1a receptor (Homo sapiens), P37288;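 active = activation above the mean activation of all tested compounds plus 3 SD, per screening run, cut at about 20% in these data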;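 also: signal is peak over basal fluorescence ratio across a 100 second FLIPR read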
# TAAR1 ag: human TAAR1 agonists, primary screen, Fluo-8 calcium fluorescence, CHO RD-HGA16 cells. Trace amine-associated receptor 1 (Homo sapiens), Q96RJ0. vehicle wells 0%, saturating PEA agonist 100%. activation, % at 3 µM. 360,000 tested, 0.99% active. AID 624467, 2012;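 active = activation above the mean activation of all test compounds in the run plus 3 SD, cut at about 38% in these data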
# Target sequence (Q96RJ0 whole entry, looked up): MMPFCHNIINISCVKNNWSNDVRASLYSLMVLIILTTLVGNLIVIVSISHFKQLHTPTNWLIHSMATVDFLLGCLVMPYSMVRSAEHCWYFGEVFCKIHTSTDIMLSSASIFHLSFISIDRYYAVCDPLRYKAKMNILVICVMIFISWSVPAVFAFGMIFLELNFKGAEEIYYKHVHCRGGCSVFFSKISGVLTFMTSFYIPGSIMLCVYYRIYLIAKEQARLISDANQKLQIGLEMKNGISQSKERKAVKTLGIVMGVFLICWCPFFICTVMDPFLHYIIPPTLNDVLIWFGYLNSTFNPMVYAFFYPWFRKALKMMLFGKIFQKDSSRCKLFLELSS
#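 Signal – calcium-sensitive Fluo-8 signal, excitation 470-495, emission 515-575 nm · System – RD-HGA16 (CHO) cells co-expressing Gα16 and hTAAR1 · Incubation – 17-24 h seeding, 75 min 37 °C dye, 30 min RT · Compound dosing – 3 µM single concentration · Repeats – no replicates (n 1)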
# TAAR1 antagonist: human TAAR1 antagonists, primary screen, Fluo-8 calcium fluorescence, CHO RD-HGA16 cells | AID 624466, 2012 | 360,000 tested, 1.5% active | antagonist | inhibition, % at 3 µM;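 active = inhibition above a per-plate cutoff, the mean inhibition of test compounds on that plate plus 3 SD, cut at about 49% in these data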;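 also: 0% = DMSO plus EC80 beta-PEA response and 100% = DMSO alone without agonist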
#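 Test system: hTAAR1-expressing CHO RD-HGA16 cells, Gα16-coupled; Probe or stimulus: EC80 β-phenethylamine stimulus; Compound dosing: single nominal final test compound concentration of 3 µM; Timing: 140 s kinetic read after compound, 140 s after agonist; Signal: Fluo-8 calcium-sensitive fluorescence; Measure: % inhibition of agonist calcium response; Controls: DMSO and EC80 PEA controls.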
# OXTR potentiate: human OXTR potentiators, primary screen, fluorescence, CHO-OTR cells, Fluo-8 calcium. Fluo-8 calcium fluorescence, potentiator mode; 0% = oxytocin EC15, 100% = EC100. AID 2445, 2010. activation, % at 3 µM. 320,000 tested, 0.061% active. Oxytocin receptor (Homo sapiens), P30559;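 active = activation above that plate's cutoff, the mean activation of tested compounds plus 3 SD, cut at about 6.6% in these data, passing the limit was not always enough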;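 also: 100% uses oxytocin at 75 nM as the full agonist control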
# Target sequence (P30559 whole entry, looked up): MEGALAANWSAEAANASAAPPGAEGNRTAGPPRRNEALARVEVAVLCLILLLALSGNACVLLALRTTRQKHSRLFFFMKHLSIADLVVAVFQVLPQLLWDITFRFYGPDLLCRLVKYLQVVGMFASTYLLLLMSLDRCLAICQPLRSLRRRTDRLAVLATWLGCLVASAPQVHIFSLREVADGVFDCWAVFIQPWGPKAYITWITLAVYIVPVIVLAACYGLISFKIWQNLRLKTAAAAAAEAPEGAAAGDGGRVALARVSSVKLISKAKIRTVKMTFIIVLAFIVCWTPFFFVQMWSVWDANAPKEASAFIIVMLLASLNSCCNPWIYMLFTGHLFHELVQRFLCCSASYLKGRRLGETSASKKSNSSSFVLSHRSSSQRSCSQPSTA
#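 Replication – single well per compound, singlicate · Assay system – CHO cell line stably expressing human OTR · Timing – 6 min pre-incubation, 100 s read · Measure – normalized max/min fluorescence ratio, % activation · Doses – 3.0 µM, one dose · Detection – Fluo-8 calcium dye fluorescence · Probe or stimulus – oxytocin near EC15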
# OXTR ag: human OXTR agonists, primary screen, fluorescence, CHO-OTR cells, Fluo-8 calcium. 320,000 tested, 0.32% active. Oxytocin receptor (Homo sapiens), P30559. Fluo-8 calcium fluorescence; normalized: DMSO 0%, oxytocin 100%. activation, % at 3 µM;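 active = activation above the mean of all tested compounds plus 3 SD, cutoff set per screening run, cut at about 20% in these data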;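 also: peak over basal fluorescence ratio from a 100 s FLIPR kinetic read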
# nonsel antag count: nonselective antagonists in TAAR1 counter-screen cells, counter-screen for hTAAR1 antagonist project, cell-based, fluorescence, calcium | shares compounds with TAAR1 antagonist | counterscreen cell line, antagonist mode | inhibition, % at 3 µM | 2,400 tested, 77% active | AID 651780, 2012; in the data active = inhibition above about 22%;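 also: CHO-Ga16 host cells stimulated with ATP at an EC80 level; 0% = agonist EC80 plus vehicle and 100% = vehicle without agonist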
# TAAR1 antag conf: human TAAR1 antagonists, retest of hits, confirmation, cell-based, fluorescence | TAAR1-expressing cells, fluorescence antagonist read-out | inhibition, % at 3 µM | AID 651785, 2012 | 2,400 tested, 40% active | shares compounds with TAAR1 antagonist; in the data active = inhibition above about 49%;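 also: CHO-Ga16 host cells challenged with agonist PEA near its EC80; 0% = agonist at EC80 plus vehicle and 100% = vehicle with no agonist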
# Ga16 ag counter: calcium activation in Ga16-expressing cells, counter-screen for TAAR1 antagonist project, cell-based, fluorescence. shares compounds with TAAR1 antagonist. agonist counterscreen. activation, % at 3 µM. 2,400 tested, 18% active; in the data active = activation above about 12%;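 also: 0% = vehicle wells and 100% = saturating stimulus response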
# TAAR1 ag count: TAAR1 activation by candidate antagonists – cell-based, fluorescence, counter-screen for TAAR1 antagonist project; 2,400 tested, 2% active; activation, % at 3 µM; shares compounds with TAAR1 antagonist; hTAAR1 cell line, agonist mode; AID 651955, 2012; in the data active = activation above about 37%;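 also: CHO cells stably expressing TAAR1 with calcium dye readout; 0% = DMSO vehicle and 100% = full agonist response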
# An asterisk follows results filed as active; · = no result given.
SMILES,V1R ag counter,TAAR1 ag,TAAR1 antagonist,OXTR potentiate,OXTR ag,nonsel antag count,TAAR1 antag conf,Ga16 ag counter,TAAR1 ag count
Cc1ccc2nc(/C(C#N)=C\c3cc(O)ccc3[N+](=O)[O-])[nH]c2c1,0,-1,9,-7,-1,·,·,·,·
Cc1cccc(NC(=O)CNC(=O)[C@@H](Cc2ccccc2)NC(=O)[C@H]2O[C@@H](n3ccc(N)nc3=O)[C@H](O)[C@@H]2O)c1C,·,5,-27,·,·,·,·,·,·
CC(C)C[C@H]1CN(CCCC[C@H]2CNC(=O)C(=O)N2CCc2ccccc2)C(=O)C(=O)N1CCc1ccccc1,·,1,-3,·,·,·,·,·,·
CCCCN(Cc1cc2cc(OC)ccc2[nH]c1=O)S(=O)(=O)c1ccc(C)cc1,1,5,77*,-24,-2,14,48,7,22
CC(C)(C)OC(=O)NN1CC(=O)N2Cc3ccccc3C[C@@H]2C1=O,0,1,3,-2,0,·,·,·,·
CC(C)C(=O)N1CCN(c2ccccc2NC(=S)NC(=O)/C=C/c2ccco2)CC1,-1,6,51*,-4,-2,19,46,4,13
O=C(c1ccc2ccccc2c1O)N1CCCCC1,·,1,14,·,·,·,·,·,·
COc1cccc(NC(=O)COc2cc(O)c3c(c2)OC(C)(C)CC3=O)c1,4,9,60*,-8,5,27*,45,9,7
Clc1cccc(-c2nc(NCCN3CCOCC3)c3ccccc3n2)c1,3,17,64*,-20,5,32*,55*,16*,16
Cn1nc(C(=O)Nc2ccc(S(=O)(=O)N3CCCCC3)cc2)c2ccccc2c1=O,0,-2,96*,-25,-1,11,12,2,-1
CCN(c1ccccc1)S(=O)(=O)c1ccc(C(=O)N(CCCN(C)C)c2nc3cc4c(cc3s2)OCO4)cc1,7,22,13,-15,9,·,·,·,·
CN(C)S(=O)(=O)c1cccc(NC(=O)COc2ccccc2C(=O)Nc2ccccc2)c1,·,24,72*,·,·,53*,65*,14*,12
CSc1ccccc1NC(=O)c1cc(-c2cccs2)on1,2,29,55*,-8,1,11,5,1,5
COC(=O)C1=C(C)N(Cc2ccccc2)C(=NCc2ccccc2)N[C@H]1c1ccccc1,7,16,22,-10,18,·,·,·,·
COc1ccc(CNC(=O)C(c2ccco2)N(Cc2ccccc2)C(=O)Cc2cccs2)cc1 (configuration not stated),7,20,85*,-16,1,33*,55*,12*,12
CCc1nc(SCC(=O)N2CCN(c3ccccc3)CC2)c2oc3ccccc3c2n1,1,13,53*,-10,1,27*,47,6,5
Cc1ccsc1C(=O)N1CCCCCC1(C)C(=O)NCC(C)C (configuration not stated),·,1,-24,·,·,·,·,·,·
O=Cc1coc([B-](F)(F)F)c1,·,5,-17,·,·,·,·,·,·
CNC(=S)N/N=C/c1cc(C)n(-c2ccc(Cl)c(Cl)c2)c1C,5,31,70*,-12,3,28*,62*,30*,59*
COc1ccc(-n2nc(C(=O)NCC(=O)N3CCOCC3)c3ccccc3c2=O)cc1Cl,2,8,14,-7,0,·,·,·,·
CCCC(=O)Nc1cccc(-c2nc3ccccc3o2)c1,2,15,-2,-7,4,·,·,·,·
Cc1cccc(C(C#N)c2nc3ccccc3nc2C(F)(F)F)c1 (configuration not stated),-1,-1,80*,-21,-2,5,83*,0,6
O=C(CC1SC(=Nc2cccc3ccccc23)N(Cc2ccccn2)C1=O)Nc1ccccc1Br (configuration not stated),2,2,-34,-6,2,·,·,·,·
Cc1ccc(NC(=O)CN2C(=O)S/C(=C\c3cc(Cl)c(OCC(=O)O)c(Cl)c3)C2=O)cc1,0,8,-8,-16,-1,·,·,·,·
CCCCS(=O)(=O)N1CCCc2nc(CC)c(CC)cc21,·,-2,4,·,·,·,·,·,·
SMILES,V1R ag counter,TAAR1 ag,TAAR1 antagonist,OXTR potentiate,OXTR ag,nonsel antag count,TAAR1 antag conf,Ga16 ag counter,TAAR1 ag count
COc1cc2c(c(OC)c1OC)C1(CCCCC1)CC2NC(=O)c1ccncc1 (configuration not stated),·,7,-16,·,·,·,·,·,·
CCCN(CCC)CCCNC(=O)C1CCC(CNS(=O)(=O)c2cccc3nsnc23)CC1 (configuration not stated),0,·,·,-2,1,·,·,·,·
COc1cc2nc(N(CCCN(C)C)C(=O)c3ccc(S(=O)(=O)N4CCc5ccccc5C4)cc3)sc2cc1OC,11,22,-3,-3,17,·,·,·,·
CCOC(=O)CN(C(=O)COc1nc(-c2ccccc2)cc(C)c1C#N)c1cccc(OC)c1,0,10,55*,-5,-1,25*,46,6,8
O=[N+]([O-])c1ccc(/C=N/Nc2nc(NCc3ccccc3)nc(N3CCOCC3)n2)cc1,-1,2,-1,2,-2,·,·,·,·
COc1ccccc1S(=O)(=O)N(C)C[C@H]1OCc2cnnn2CCCC(=O)N([C@@H](C)CO)C[C@@H]1C,·,1,-4,·,·,·,·,·,·
COC(=O)c1cc(NC(=O)COC(=O)C2COc3ccccc3O2)cc(C(=O)OC)c1 (configuration not stated),0,9,72*,-7,0,26*,42,8,4
COc1ccc(C(=O)N2N=C(c3ccc(NS(C)(=O)=O)cc3)CC2c2cccs2)cc1 (configuration not stated),5,16,59*,-11,1,30*,45,10,11
CCOc1ccc2ncc(S(=O)(=O)c3ccccc3)c(N3CCC4(CC3)OCCO4)c2c1,-1,4,49*,1,-2,13,42,3,3
O=C(Nc1cccc(-c2csc(Nc3ccccc3)n2)c1)c1cc([N+](=O)[O-])cc(C(F)(F)F)c1,0,1,55*,-8,-1,15,29,2,2

# Screening results as filed in PubChem.
